Test results taken from publication PMC3557599 (Toxicology and applied pharmacology, 2012).
Like-named read-outs stand apart in the source and are kept apart here.

Assays:
[1] = Reactivity toward GSH in phosphate buffer pH 7.4 at 37°C; assay type: physicochemical
Procedure, shortened: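 Test compound (0.459 mM) and GSH (1.53 mM) were incubated in 0.1 M KH2PO4/0.1 M KCl/5 mM Na2EDTA, pH 7.4, in a shaking bath at 37°C. Aliquots were taken every 5–10 min for up to 60 min and TFA-acidified. Analysis was C18 HPLC with an acetonitrile/0.1% TFA gradient, reading UV 220 nm for sulfoxide loss and 260 nm for products. Diastereomer half-lives came from first-order kinetics. Conjugates (3 mM compound, 10 mM GSH, 1 h) were isolated and identified by positive-ESI LC/MS-TOF.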

[2] = ref Commandeur et al., 1991; cited from earlier work
kidneys of male rats = assay: Kidney histopathology, grading of tubular necrosis in inner and outer zone; assay type: in vivo, rat; conditions: 230 µmol/kg b.w. i.p., 24 h post treatment
male Sprague-Dawley rats = assay type: in vivo, rat; conditions: 230 µmol/kg b.w. i.p.; for BUN levels compared to control (saline-treated) rats / AST and ALT levels: 24 h after dosing; for AST and ALT levels: vs saline-treated rats; for Urine protein/creatinine ratio: vs saline; for urine volume: saline-treated rats 0.20 ± 0.04 dL; for nephrotoxicity based on the biochemical endpoints assayed: equimolar comparison
[3] = system: isolated rat renal proximal tubule cells; conditions: cited from earlier work
rats = conditions: 230 µmol/kg b.w. ref Lash et al., 1994; cited from earlier work
[4] = Reaction with GSH in the presence of filtered rat liver cytosol; assay type: in vitro ADME; conditions: for Half-life +GSH + Cytosol: 0.459 mM compound, 1.53 mM GSH, filtered rat liver cytosol 2 mg/mL, 37°C; for reduction of half-life in the presence of liver cytosol: +GSH + cytosol vs +GSH alone
Procedure, shortened: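 Rat liver cytosol came from male Sprague-Dawley rats (180–225 g). It was filtered three times through centrifugal filters with pH 7.4 phosphate buffer to strip GSH and small molecules, and protein was measured by Lowry. Test compound (0.459 mM), GSH (1.53 mM) and cytosol (2 mg/mL) were incubated at 37°C. Aliquots were taken every 2.5 or 5 min, TFA-acidified, and run on C18 HPLC with UV detection. Diastereomer half-lives came from first-order kinetics.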

| Compound | reaction with GSH (formation of glutathione conjugates) [1] | kidney region primarily affected by lesions (kidneys of male rats) | BUN levels compared to control (saline-treated) rats (male Sprague-Dawley rats) | Half-life +GSH + Cytosol [4] | reduction of half-life in the presence of liver cytosol [4] | further results |
| --- | --- | --- | --- | --- | --- | --- |
| CC(=O)N[C@@H](CSC(Cl)=CCl)C(=O)O [NA-DCVC, N-Acetyl-S-(1,2-dichlorovinyl)-L-cysteine] | not reactive with GSH | cortico-medullary proximal tubules (S2–S3 segments) | approximately 3 fold |  |  | mutagenicity in the Ames test [2]: strong mutagen; Urinary excretion of glucose over 24 h compared to saline-treated rats (male Sprague-Dawley rats): 113 fold; AST and ALT levels (male Sprague-Dawley rats): not different from saline-treated rats; Urine protein/creatinine ratio (male Sprague-Dawley rats; 24 h urine): elevated; urine volume (male Sprague-Dawley rats; 24 h urine): 0.32 ± 0.11 dL; nephrotoxicity based on the biochemical endpoints assayed (male Sprague-Dawley rats): less nephrotoxic than DCVCS; cytotoxicity ([3]; isolated rat proximal tubule cells ref Commandeur et al., 1991): less cytotoxic then DCVC |
| CC(=O)N[C@@H](C[S+]([O-])C(Cl)=CCl)C(=O)O (stereo partly drawn) [NA-DCVCS, N-acetyl-S-(1,2-dichlorovinyl)-L-cysteine sulfoxide] | the corresponding glutathione conjugates were detected | cortico-medullary proximal tubules (S2–S3 segments) | approximately 3 fold |  |  | Urinary excretion of glucose over 24 h compared to saline-treated rats (male Sprague-Dawley rats): 89 fold; AST and ALT levels (male Sprague-Dawley rats): not different from saline-treated rats; Urine protein/creatinine ratio (male Sprague-Dawley rats; 24 h urine): elevated; nephrotoxicity based on the biochemical endpoints assayed (male Sprague-Dawley rats): less nephrotoxic than DCVCS; cytotoxicity ([3]; isolated rat renal proximal tubule cells ref Werner et al., 1996): more cytotoxic than NA-DCVC |
| N[C@@H](CSC(Cl)=CCl)C(=O)O [DCVC, S-(1,2-dichlorovinyl)-L-cysteine] |  |  |  |  |  | kidney histopathology (rats): scattered, patchy foci of tubular necrosis |
| CC(=O)N[C@@H](C[S+]([O-])C(Cl)=CCl)C(=O)O (single isomer, unassigned) [NA-DCVCS II, N-acetyl-S-(1,2-dichlorovinyl)-L-cysteine sulfoxide] |  |  |  | 2.3 min | 10 fold |  |
| S-(1,2-dichlorovinyl)-L-cysteine sulfoxide [DCVCS II, reference compound] |  |  |  | 3.1 min | 2 fold |  |
| S-(1,2-dichlorovinyl)-L-cysteine sulfoxide [DCVCS I, reference compound] |  |  |  | 1.4 min | 10 fold |  |
| S-(1,2-dichlorovinyl)-L-cysteine sulfoxide [DCVCS, reference compound] | the corresponding glutathione conjugates were detected | outer cortical proximal tubules (S1–S2 segments) | 7 fold |  |  | anuric rats (male Sprague-Dawley rats; 24 h): two out of the four; Glucose excretion (male Sprague-Dawley rats; 24 h urine, rats anuric or producing little urine): not different than saline-treated rats; urine volume (male Sprague-Dawley rats; 24 h urine): 0.05 ± 0.07 dL |
| CC(=O)N[C@@H](C[S+]([O-])C(Cl)=CCl)C(=O)O (single isomer, unassigned) [NA-DCVCS I, N-acetyl-S-(1,2-dichlorovinyl)-L-cysteine sulfoxide] |  |  |  | 5.4 min | 2 fold |  |
